What was measured:
PC-3 [1] = experiment: Cytotoxicity against human PC-3 cells assessed as maximum inhibition of cell viability upto 198 uM incubated for 72 hrs by MTS assay relative to control; format: functional; conditions: up to 198 µM
Summary of the method: (§1)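 Cells seeded at 0.5 to 100 × 10^3 per well the day before drug addition, then exposed to compound for 72 h. MTS added afterwards, with a further 4 h at 37 °C, and absorbance read. Tested in duplicate at 9 serial 3.16-fold dilutions, top concentration 198 μM. MI% is the maximum inhibition of viability across the tested range.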

HT-29 [2] = experiment: Cytotoxicity against human HT-29 cells assessed as inhibition of cell viability incubated for 72 hrs by MTS assay; format: functional, cell-based; conditions: HT-29, 72 h
Summary of the method: (§2)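 Cells seeded at 0.5 to 100 × 10^3 per well the day before treatment, then exposed for 72 h to 9 serial concentrations (3.16-fold dilutions, top 198 μM), in duplicate. MTS added for a final 4 h at 37 °C and absorbance read. IC50 is the concentration giving 50% loss of viability. MI% is the maximum inhibition over the tested range.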

HepG2 [3] = experiment: Cytotoxicity against human HepG2 cells assessed as inhibition of cell viability incubated for 72 hrs by MTS assay; format: functional, cell-based; conditions: HepG2, 72 h; summary of the method: as §2
HepG2 [4] = experiment: Cytotoxicity against human HepG2 cells assessed as maximum inhibition of cell viability upto 198 uM incubated for 72 hrs by MTS assay relative to control; format: functional; conditions: up to 198 µM; summary of the method: as §1
RT112/84 [5] = experiment: Cytotoxicity against human RT112/84 cells assessed as inhibition of cell viability incubated for 72 hrs by MTS assay; format: functional, cell-based; conditions: RT112/84, 72 h; summary of the method: as §2
OVCAR-3 [6] = experiment: Cytotoxicity against human OVCAR-3 cells assessed as inhibition of cell viability incubated for 72 hrs by MTS assay; format: functional, cell-based; conditions: OVCAR-3, 72 h; summary of the method: as §2
RT112/84 [7] = experiment: Cytotoxicity against human RT112/84 cells assessed as maximum inhibition of cell viability upto 198 uM incubated for 72 hrs by MTS assay relative to control; format: functional; conditions: up to 198 µM; summary of the method: as §1
[8] = Cytotoxicity against human T24/83 cells assessed as inhibition of cell viability incubated for 72 hrs by MTS assay; format: functional, cell-based; conditions: T24/83, 72 h; summary of the method: as §2
MIA PaCa-2 [9] = experiment: Cytotoxicity against human MIA PaCa-2 cells assessed as inhibition of cell viability incubated for 72 hrs by MTS assay; format: functional, cell-based; conditions: MIA PaCa-2, 72 h; summary of the method: as §2
A2780 [10] = experiment: Cytotoxicity against human A2780 cells assessed as inhibition of cell viability incubated for 72 hrs by MTS assay; format: functional, cell-based; conditions: A2780, 72 h; summary of the method: as §2
A2780 [11] = experiment: Cytotoxicity against human A2780 cells assessed as maximum inhibition of cell viability upto 198 uM incubated for 72 hrs by MTS assay relative to control; format: functional; conditions: up to 198 µM; summary of the method: as §1
HT-29 [12] = experiment: Cytotoxicity against human HT-29 cells assessed as maximum inhibition of cell viability upto 198 uM incubated for 72 hrs by MTS assay relative to control; format: functional; conditions: up to 198 µM; summary of the method: as §1
MDA-MB-231 [13] = experiment: Cytotoxicity against human MDA-MB-231 cells assessed as maximum inhibition of cell viability upto 198 uM incubated for 72 hrs by MTS assay relative to control; format: functional; conditions: up to 198 µM; summary of the method: as §1
PANC-1 [14] = experiment: Cytotoxicity against human PANC-1 cells assessed as maximum inhibition of cell viability upto 198 uM incubated for 72 hrs by MTS assay relative to control; format: functional; conditions: up to 198 µM; summary of the method: as §1
MIA PaCa-2 [15] = experiment: Cytotoxicity against human MIA PaCa-2 cells assessed as maximum inhibition of cell viability upto 198 uM incubated for 72 hrs by MTS assay relative to control; format: functional; conditions: up to 198 µM; summary of the method: as §1
SK-MES-1 [16] = experiment: Cytotoxicity against human SK-MES-1 cells assessed as inhibition of cell viability incubated for 72 hrs by MTS assay; format: functional, cell-based; conditions: SK-MES-1, 72 h; summary of the method: as §2
COLO 205 [17] = experiment: Cytotoxicity against human COLO 205 cells assessed as maximum inhibition of cell viability upto 198 uM incubated for 72 hrs by MTS assay relative to control; format: functional; conditions: up to 198 µM; summary of the method: as §1
OVCAR-3 [18] = experiment: Cytotoxicity against human OVCAR-3 cells assessed as maximum inhibition of cell viability upto 198 uM incubated for 72 hrs by MTS assay relative to control; format: functional; conditions: up to 198 µM; summary of the method: as §1
SK-MES-1 [19] = experiment: Cytotoxicity against human SK-MES-1 cells assessed as maximum inhibition of cell viability upto 198 uM incubated for 72 hrs by MTS assay relative to control; format: functional; conditions: up to 198 µM; summary of the method: as §1
BXPC-3 [20] = experiment: Cytotoxicity against human BXPC-3 cells assessed as maximum inhibition of cell viability upto 198 uM incubated for 72 hrs by MTS assay relative to control; format: functional; conditions: up to 198 µM; summary of the method: as §1
COLO 205 [21] = experiment: Cytotoxicity against human COLO 205 cells assessed as inhibition of cell viability incubated for 72 hrs by MTS assay; format: functional, cell-based; conditions: COLO 205, 72 h; summary of the method: as §2
MDA-MB-231 [22] = experiment: Cytotoxicity against human MDA-MB-231 cells assessed as inhibition of cell viability incubated for 72 hrs by MTS assay; format: functional, cell-based; conditions: MDA-MB-231, 72 h; summary of the method: as §2
BXPC-3 [23] = experiment: Cytotoxicity against human BXPC-3 cells assessed as inhibition of cell viability incubated for 72 hrs by MTS assay; format: functional, cell-based; conditions: BXPC-3, 72 h; summary of the method: as §2
PC-3 [24] = experiment: Cytotoxicity against human PC-3 cells assessed as inhibition of cell viability incubated for 72 hrs by MTS assay; format: functional, cell-based; conditions: PC-3, 72 h; summary of the method: as §2
PANC-1 [25] = experiment: Cytotoxicity against human PANC-1 cells assessed as inhibition of cell viability incubated for 72 hrs by MTS assay; format: functional, cell-based; conditions: PANC-1, 72 h; summary of the method: as §2

Row | Compound | Imax (PC-3 [1]) | IC50 (HT-29 [2]) | IC50 (HepG2 [3]) | Imax (HepG2 [4]) | IC50 (RT112/84 [5]) | IC50 (OVCAR-3 [6]) | Imax (RT112/84 [7]) | IC50 [8] | IC50 (MIA PaCa-2 [9]) | IC50 (A2780 [10]) | Imax (A2780 [11]) | Imax (HT-29 [12]) | Imax (MDA-MB-231 [13]) | Imax (PANC-1 [14]) | Imax (MIA PaCa-2 [15]) | IC50 (SK-MES-1 [16]) | Imax (COLO 205 [17]) | Imax (OVCAR-3 [18]) | Imax (SK-MES-1 [19]) | Imax (BXPC-3 [20]) | also measured
1 | C[C@H](NP(=O)(OC[C@H]1O[C@@H](n2ccc(N)nc2=O)C(F)(F)[C@@H]1O)Oc1ccccc1)C(=O)OCc1ccccc1 (stereo not given in full) [FOSGEMCITABINE PALABENAMIDE] | 65% | 480 nM | 1160 nM | 57% | 110 nM | 119000 nM | 79% | 50 nM | 120 nM | 270 nM | 76% | 64% | 71% | 45% | 69% | 110 nM | 72% | 16% | 79% | 64% | IC50 (COLO 205 [21]): 1820 nM; IC50 (MDA-MB-231 [22]): 1000 nM; IC50 (BXPC-3 [23]): 330 nM; IC50 (PC-3 [24]): 1090 nM; IC50 (PANC-1 [25]): 3960 nM
2 | Nc1ccn([C@@H]2O[C@H](CO)[C@@H](O)C2(F)F)c(=O)n1 [GEMCITABINE] | 61% | 70 nM | 16700 nM | 53% | 1220 nM | 67200 nM | 88% | < 20 nM | 40 nM | 320 nM | 85% | 64% | 74% | 43% | 68% | 1220 nM | 86% | 35% | 88% | 79% | IC50 (COLO 205 [21]): 110 nM; IC50 (MDA-MB-231 [22]): 3700 nM; IC50 (BXPC-3 [23]): 1810 nM; IC50 (PC-3 [24]): 460 nM; IC50 (PANC-1 [25]): 680 nM

— ChEMBL document CHEMBL5550111, “Design, synthesis and biological evaluation of aryloxy thiophosphoramidate triesters of anticancer nucleoside analogues” (Bioorg Med Chem, 2024)
